In test [1] the test system is Escherichia coli. The experiment in a line: Minimum inhibitory concentration against Escherichia coli A8 (inoculum, 10e5 cfu per spot). It is filed as functional. An outline of the steps:
(§1)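 MIC in µg/mL, determined in Jewell and Permain growth medium with spot inoculation at 10^5 cfu per spot.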

Test [2] has as its system Klebsiella aerogenes. Description: Minimum inhibitory concentration against Klebsiella aerogenes X5L (inoculum, 10e4 cfu per spot). It is filed as functional. An outline of the steps:
(§2)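 MIC in µg/mL, determined in Jewell and Permain growth medium with spot inoculation at 10^4 cfu per spot. P99 is described as a constitutive type I lactamase producer.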

Test [3] deals with Staphylococcus aureus. Description: Minimum inhibitory concentration against Staphylococcus aureus A4 (inoculum, 10e5 cfu per spot). It is filed as functional. In short, it runs like this: as §1
Test [4] deals with Escherichia coli. The experiment in a line: Minimum inhibitory concentration against Escherichia coli DC2 (inoculum, 10e4 cfu per spot). It is filed as functional. In short, it runs like this: as §2
Test [5] concerns Klebsiella aerogenes. Description: Minimum inhibitory concentration against Klebsiella aerogenes X6 (inoculum, 10e4 cfu per spot). Format: functional. In short, it runs like this: as §2
Test [6] deals with Escherichia coli. The experiment in a line: Minimum inhibitory concentration against Escherichia coli DCO (inoculum, 10e4 cfu per spot). It is filed as functional. In short, it runs like this: as §2
A further test concerns Streptococcus pyogenes. The experiment in a line: Minimum inhibitory concentration against Streptococcus pyogenes (inoculum, 10e5 cfu per spot) A1. It is filed as functional. In short, it runs like this: as §1
Test [7] has as its system Enterobacter cloacae. The experiment in a line: Minimum inhibitory concentration against Enterobacter cloacae P99 (inoculum, 10e4 cfu per spot)(type I lactamase producer). It is filed as functional. In short, it runs like this:
as §2

The next test deals with Proteus mirabilis. The experiment in a line: Minimum inhibitory concentration against Proteus mirabilis A18 (inoculum, 10e5 cfu per spot). Format: functional. In short, it runs like this:
as §1

The subject of a further test is Pseudomonas aeruginosa. Description: Minimum inhibitory concentration against Pseudomonas aeruginosa A21 (inoculum, 10e5 cfu per spot). It is filed as functional. An outline of the steps:
as §1

The subject of test [8] is Staphylococcus aureus. Description: Minimum inhibitory concentration against Staphylococcus aureus A6 (inoculum, 10e5 cfu per spot). It is filed as functional. An outline of the steps: as §1
The test system of test [9] is Enterobacter cloacae. Description: Minimum inhibitory concentration against Enterobacter cloacae A13 (inoculum, 10e5 cfu per spot). Format: functional. An outline of the steps:
as §1

The subject of a further test is Proteus vulgaris. The experiment in a line: Minimum inhibitory concentration against Proteus vulgaris Pv9 (inoculum, 10e5 cfu per spot).
The test system of test [10] is Escherichia coli. Description: Minimum inhibitory concentration against Escherichia coli TEM X3 (inoculum, 10e4 cfu per spot)(TEM I type lactamase producer).
Another test deals with Klebsiella pneumoniae. The experiment in a line: Minimum inhibitory concentration against Klebsiella pneumoniae A24 (inoculum, 10e5 cfu per spot). It is filed as functional. An outline of the steps:
as §1

Test [11] concerns Enterobacter cloacae. Description: Minimum inhibitory concentration against Enterobacter cloacae P99 (inoculum, 10e4 cfu per spot). Format: functional. An outline of the steps: as §2
The subject of test [12] is Escherichia coli. Description: Minimum inhibitory concentration against Escherichia coli X4 (inoculum, 10e4 cfu per spot).
In another test the test system is Serratia marcescens. Description: Minimum inhibitory concentration against Serratia marcescens A16 (inoculum, 10e5 cfu per spot). Format: functional. In short, it runs like this:
as §1

Converted amounts (≈) assume the structure as drawn.

Turning to `Cn1nnnc1SCC1=C(C(=O)OC(c2ccccc2)c2ccccc2)N2C(=O)[C@@H](Nc3nc4ccccc4[nH]3)C2SC1` (stereo not given in full), the minimal inhibitory concentration (MIC) (as a rule, the lowest concentration that inhibits growth of the organism) was 0.5 µg/mL (≈ 0.819 µM) against Escherichia coli [1]; 128 µg/mL (≈ 210 µM) against Klebsiella aerogenes [2]; 128 µg/mL (≈ 210 µM) against Staphylococcus aureus [3]; 0.016 µg/mL (≈ 0.0262 µM) against Escherichia coli [4]; 2 µg/mL (≈ 3.27 µM) against Klebsiella aerogenes [5]; 0.5 µg/mL (≈ 0.819 µM) against Escherichia coli [6]. Further, the MIC against Streptococcus pyogenes was 0.5 µg/mL (≈ 0.819 µM); in the test on Enterobacter cloacae [7] it was 64 µg/mL (≈ 105 µM); against Proteus mirabilis, 0.25 µg/mL (≈ 0.409 µM); in the test on Pseudomonas aeruginosa, greater than 128 µg/mL; with Staphylococcus aureus [8] it was 4 µg/mL (≈ 6.55 µM); in the test on Enterobacter cloacae [9], greater than 128 µg/mL. Also, the MIC amounted to 8 µg/mL (≈ 13.1 µM) with Proteus vulgaris; 4 µg/mL (≈ 6.55 µM) in the test with Escherichia coli [10]; 0.5 µg/mL (≈ 0.819 µM) in the test on Klebsiella pneumoniae; 0.5 µg/mL (≈ 0.819 µM) in the test on Enterobacter cloacae [11]; 0.5 µg/mL (≈ 0.819 µM) in the test with Escherichia coli [12]; 64 µg/mL (≈ 105 µM) with Serratia marcescens.

`Cc1nnc(SCC2=C(C(=O)OC(C)(C)C)N3C(=O)[C@@H](NC4=NCCN4)C3SC2)s1` (stereo not given in full): the MIC against Escherichia coli [1] was 4 µg/mL (≈ 8.54 µM); against Klebsiella aerogenes [2] it was 16 µg/mL (≈ 34.1 µM); with Staphylococcus aureus [3], greater than 256 µg/mL; against Escherichia coli [4], 1 µg/mL (≈ 2.13 µM); with Klebsiella aerogenes [5], 8 µg/mL (≈ 17.1 µM); against Escherichia coli [6], 8 µg/mL (≈ 17.1 µM). Also, the minimum inhibitory concentration (MIC) in the test on Streptococcus pyogenes is 16 µg/mL (≈ 34.1 µM); with Enterobacter cloacae [7] it was 16 µg/mL (≈ 34.1 µM); against Proteus mirabilis, greater than 256 µg/mL; with Pseudomonas aeruginosa, greater than 256 µg/mL; in the test on Staphylococcus aureus [8], greater than 256 µg/mL; in the test with Enterobacter cloacae [9], 64 µg/mL (≈ 137 µM). For the same compound, the minimum inhibitory concentration (MIC) in the test with Proteus vulgaris was 64 µg/mL (≈ 137 µM); against Escherichia coli [10] it was 8 µg/mL (≈ 17.1 µM); against Klebsiella pneumoniae it was 4 µg/mL (≈ 8.54 µM); against Enterobacter cloacae [11], 8 µg/mL (≈ 17.1 µM); against Escherichia coli [12] it was 4 µg/mL (≈ 8.54 µM); against Serratia marcescens, 64 µg/mL (≈ 137 µM).

As to `CC(=O)OCC1=C(C(=O)OC(c2ccccc2)c2ccccc2)N2C(=O)[C@@H](Nc3nc4cc(CC#N)ccc4[nH]3)C2SC1` (stereo not given in full), the minimal inhibitory concentration (MIC) is 0.5 µg/mL (≈ 0.842 µM) against Escherichia coli [1]; 128 µg/mL (≈ 216 µM) against Klebsiella aerogenes [2]; 256 µg/mL (≈ 431 µM) with Staphylococcus aureus [3]; less than 0.03 µg/mL in the test on Escherichia coli [4]; 0.5 µg/mL (≈ 0.842 µM) in the test on Klebsiella aerogenes [5]; 0.5 µg/mL (≈ 0.842 µM) in the test on Escherichia coli [6]. Moreover, the MIC was 0.5 µg/mL (≈ 0.842 µM) in the test on Streptococcus pyogenes; 256 µg/mL (≈ 431 µM) in the test with Enterobacter cloacae [7]; 64 µg/mL (≈ 108 µM) with Proteus mirabilis; greater than 256 µg/mL in the test on Pseudomonas aeruginosa; 1 µg/mL (≈ 1.68 µM) with Staphylococcus aureus [8]; greater than 256 µg/mL against Enterobacter cloacae [9]. Further, the minimal inhibitory concentration (MIC) is greater than 256 µg/mL in the test on Proteus vulgaris; 4 µg/mL (≈ 6.74 µM) with Escherichia coli [10]; 0.5 µg/mL (≈ 0.842 µM) in the test with Klebsiella pneumoniae; 1 µg/mL (≈ 1.68 µM) against Enterobacter cloacae [11]; 0.25 µg/mL (≈ 0.421 µM) with Escherichia coli [12]; 64 µg/mL (≈ 108 µM) with Serratia marcescens.

Turning to `CC1=C(C(=O)OC(c2ccccc2)c2ccccc2)N2C(=O)[C@@H](NC3=NC(C)C(C)N3)C2SC1` (stereo not given in full), the MIC was 32 µg/mL (≈ 67.1 µM) with Escherichia coli [1]; 32 µg/mL (≈ 67.1 µM) against Klebsiella aerogenes [2]; greater than 256 µg/mL in the test with Staphylococcus aureus [3]; 4 µg/mL (≈ 8.39 µM) against Escherichia coli [4]; 16 µg/mL (≈ 33.6 µM) against Klebsiella aerogenes [5]; 4 µg/mL (≈ 8.39 µM) against Escherichia coli [6]. For the same compound, the MIC in the test on Streptococcus pyogenes was greater than 256 µg/mL; against Enterobacter cloacae [7], 4 µg/mL (≈ 8.39 µM); against Proteus mirabilis, greater than 256 µg/mL; in the test on Pseudomonas aeruginosa, greater than 256 µg/mL; against Staphylococcus aureus [8], greater than 256 µg/mL; in the test with Enterobacter cloacae [9] it was 32 µg/mL (≈ 67.1 µM). For the same compound, the MIC is greater than 256 µg/mL with Proteus vulgaris; 4 µg/mL (≈ 8.39 µM) with Escherichia coli [10]; 16 µg/mL (≈ 33.6 µM) in the test with Klebsiella pneumoniae; 4 µg/mL (≈ 8.39 µM) against Enterobacter cloacae [11]; 4 µg/mL (≈ 8.39 µM) against Escherichia coli [12]; greater than 256 µg/mL with Serratia marcescens.

On to `CC1=C(C(=O)OC(c2ccccc2)c2ccccc2)N2C(=O)[C@@H](NC3=NC(c4ccc(O)c(O)c4)CN3)C2SC1` (stereo not given in full), for which the MIC in the test on Escherichia coli [1] is 4 µg/mL (≈ 7.19 µM); against Klebsiella aerogenes [2], 8 µg/mL (≈ 14.4 µM); in the test with Staphylococcus aureus [3], greater than 256 µg/mL; against Escherichia coli [4], 2 µg/mL (≈ 3.59 µM); in the test on Klebsiella aerogenes [5], 4 µg/mL (≈ 7.19 µM); against Escherichia coli [6] it was 4 µg/mL (≈ 7.19 µM). The MIC against Streptococcus pyogenes is greater than 256 µg/mL; against Enterobacter cloacae [7], 4 µg/mL (≈ 7.19 µM); with Proteus mirabilis it was greater than 256 µg/mL; in the test on Pseudomonas aeruginosa, greater than 256 µg/mL; against Staphylococcus aureus [8], greater than 256 µg/mL; in the test on Enterobacter cloacae [9], greater than 256 µg/mL. Besides, the MIC with Proteus vulgaris was greater than 256 µg/mL; in the test with Escherichia coli [10] it was 2 µg/mL (≈ 3.59 µM); in the test with Klebsiella pneumoniae, greater than 256 µg/mL; in the test with Enterobacter cloacae [11], 2 µg/mL (≈ 3.59 µM); in the test with Escherichia coli [12], 2 µg/mL (≈ 3.59 µM); in the test on Serratia marcescens, greater than 256 µg/mL.

The record behind these values is ChEMBL document CHEMBL1125626, “Synthesis and structure-activity relationship of new cephalosporins with amino heterocycles at C-7. Dependence of the antibacterial spectrum and beta-lactamase stability on the pKa of the C-7 heterocycle” (1991).
